In ChEMBL document CHEMBL3244135, “11,12-Secoprostaglandins. 1. Acylhydroxyalkanoic acids and related compounds” (J Med Chem, 1977):
Calls of active or inactive are those of the source. The rule behind the calls is not given here.

Assays:
Mus musculus [1] = species: Mus musculus; assay: Binding affinity to prostanoid receptor in [8-14C]-adenine-treated CD-1 mouse ovary assessed as increase in c-AMP production at 10 ug/mL after 30 mins by paper chromatographic analysis in presence of phosphodiesterase inhibitor theophylline; format: tissue-based; conditions: Female gonad
Procedure, shortened: (§1)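 Virgin CD-1 female mice over 70 days old; three ovaries (15-25 mg), denuded of fat, preincubated 1 h at 37 °C in 2 ml aerated Krebs–Ringer phosphate pH 7.2 with 1 μCi adenine-8-14C. Theophylline (0.2 ml of 0.05 M stock) and compound in Me2SO then added, 30 min at 37 °C. Stopped with trichloroacetic acid; cAMP-14C isolated, paper chromatography; expressed as fold over untreated ovaries.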

Mus musculus [2] = species: Mus musculus; assay: Binding affinity to prostanoid receptor in [8-14C]-adenine-treated CD-1 mouse ovary assessed as increase in c-AMP production at 100 ug/mL after 30 mins by paper chromatographic analysis in presence of phosphodiesterase inhibitor theophylline; format: tissue-based; conditions: Female gonad; procedure, shortened: as §1
Mus musculus [3] = species: Mus musculus; assay: Binding affinity to prostanoid receptor in [8-14C]-adenine-treated CD-1 mouse ovary assessed as increase in c-AMP production at 25 ug/mL after 30 mins by paper chromatographic analysis in presence of phosphodiesterase inhibitor theophylline; format: tissue-based; conditions: Female gonad; procedure, shortened: as §1
[4] = biological target: T1, 15-hydroxyprostaglandin dehydrogenase [NAD(+)] (Homo sapiens, UniProt P15428); assay: Stability of the compound assessed as prostaglandin 15-hydroxydehydrogenase (unknown origin)-mediated metabolite formation; format: ADME
T1 sequence (P15428 whole entry): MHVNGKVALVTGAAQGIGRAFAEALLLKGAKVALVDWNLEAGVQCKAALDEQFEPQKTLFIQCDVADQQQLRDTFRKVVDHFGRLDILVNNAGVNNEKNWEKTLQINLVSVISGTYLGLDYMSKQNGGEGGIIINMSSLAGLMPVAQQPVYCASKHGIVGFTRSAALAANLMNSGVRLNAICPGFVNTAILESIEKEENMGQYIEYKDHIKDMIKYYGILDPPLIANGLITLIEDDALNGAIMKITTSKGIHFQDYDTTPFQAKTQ

Rattus norvegicus = species: Rattus norvegicus; assay: Binding affinity to prostanoid receptor in Holtzman rat lipocytes assessed as compound equivalent to 1 ng cold PGE1 in displacing [3H]-PGE1 from receptor after 30 mins; format: cell-based; conditions: in the assay text read “after 60 mins” for “after 30 mins”
Procedure, shortened: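 Test compound at appropriate concentrations incubated with 0.4 ng [3H]-PGE1 and 125 μg rat lipocyte binding preparation for 60 min at 37 °C. Bound [3H]-PGE1 then measured.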

Mus musculus [5] = species: Mus musculus; assay: Binding affinity to prostanoid receptor in [8-14C]-adenine-treated CD-1 mouse ovary assessed as increase in c-AMP production at 200 ug/mL after 30 mins by paper chromatographic analysis in presence of phosphodiesterase inhibitor theophylline; format: tissue-based; conditions: Female gonad; procedure, shortened: as §1
Mus musculus [6] = species: Mus musculus; assay: Binding affinity to prostanoid receptor in [8-14C]-adenine-treated CD-1 mouse ovary assessed as increase in c-AMP production at 1 ug/mL after 30 mins by paper chromatographic analysis in presence of phosphodiesterase inhibitor theophylline; format: tissue-based; conditions: Female gonad; procedure, shortened: as §1
Mus musculus [7] = species: Mus musculus; assay: Binding affinity to prostanoid receptor in [8-14C]-adenine-treated CD-1 mouse ovary assessed as increase in c-AMP production at 50 ug/mL after 30 mins by paper chromatographic analysis in presence of phosphodiesterase inhibitor theophylline; format: tissue-based; conditions: Female gonad; procedure, shortened: as §1
Mus musculus [8] = species: Mus musculus; assay: Binding affinity to prostanoid receptor in [8-14C]-adenine-treated CD-1 mouse ovary assessed as increase in c-AMP production at 0.1 ug/mL after 30 mins by paper chromatographic analysis in presence of phosphodiesterase inhibitor theophylline; format: tissue-based; conditions: Female gonad; procedure, shortened: as §1
Mus musculus [9] = species: Mus musculus; assay: Binding affinity to prostanoid receptor in [8-14C]-adenine-treated CD-1 mouse ovary assessed as increase in c-AMP production at 0.01 ug/mL after 30 mins by paper chromatographic analysis in presence of phosphodiesterase inhibitor theophylline; format: tissue-based; conditions: Female gonad; procedure, shortened: as §1
Mus musculus [10] = species: Mus musculus; assay: Binding affinity to prostanoid receptor in [8-14C]-adenine-treated CD-1 mouse ovary assessed as increase in c-AMP production at 0.05 ug/mL after 30 mins by paper chromatographic analysis in presence of phosphodiesterase inhibitor theophylline; format: tissue-based; conditions: Female gonad; procedure, shortened: as §1
Canis familiaris [11] = assay: Renal vasodilatory activity in dog assessed as increase in renal blood flow administered through infusion into renal artery; format: functional, organism-based; conditions: Canis lupus familiaris; Kidney
Cavia porcellus [12] = assay: Inhibition of collagen-induced platelet aggregation in ip dosed guinea pig; format: functional
Cavia porcellus [13] = assay: Inhibition of collagen-induced platelet aggregation in po dosed guinea pig; format: functional
Procedure, shortened: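 Test compound given orally to guinea pigs. Collagen-induced platelet aggregation then measured. Potency expressed as ED50 in mg/kg.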

Canis familiaris [14] = assay: Renal vasodilatory activity in dog assessed as increase in renal blood flow at 0.5 mg/kg/min, iv administered as infusion relative to control; format: functional, Canis lupus familiaris, Kidney
Procedure, shortened: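 Anesthetized dogs given intravenous infusion of 0.5 mg/kg/min. Renal blood flow measured electromagnetically in a single kidney. Read-out is the maximum increase above the control flow value.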

Compound | fold change (FC) (Mus musculus [1]) | fold change (FC) (Mus musculus [2]) | fold change (FC) (Mus musculus [3]) | Stability [4] | Activity (Rattus norvegicus) | also measured
CCCCCC(O)C#CCC(CCCCCCC(=O)O)C(C)=O (centres undefined) | 2 | 7 | 4 | Stable |  | 
CC(=O)C(CCCCO)CCCCCCC(=O)O (centres undefined) |  | 1 | 1 | Stable | 450 µgequiv | 
CCCCCC(O)CCCC(CCCCCCC(=O)O)C(C)=O (mixture of isomers) [listing 1 of 2 here] | 11 | 23 | 14 |  | 1.7 µgequiv | fold change (FC) (Mus musculus [5]): 16; fold change (FC) (Mus musculus [6]): 2; fold change (FC) (Mus musculus [7]): 16
CCCCCC(C)(O)CCCC(CCCCCCC(=O)O)C(C)=O (centres undefined) | 4 | 11 | 9 | Stable | 0.4 µgequiv | 
CCCCC[C@H](O)/C=C/[C@H]1[C@H](O)CC(=O)[C@@H]1C/C=C\CCCC(=O)O | 80 |  |  |  | 1.4 ngequiv | fold change (FC) (Mus musculus [6]): 75; fold change (FC) (Mus musculus [8]): 57; fold change (FC) (Mus musculus [9]): 14; fold change (FC) (Mus musculus [10]): 35
CCCCCC(O)CCCC(CCCCCCC(=O)O)C(C)O (centres undefined) | 15 | 33 | 25 | Stable | 2.5 µgequiv | 
CC(=O)C(CCCCCCC(=O)O)CCCC1(O)CCCCC1 (centres undefined) | 1 | 4 | 3 | Stable | > 125 µgequiv | 
CCCCC[C@H](O)CCCC(CCCCCCC(=O)O)C(C)=O (some centres undefined) | 19 | 29 | 25 | Stable | 3.2 µgequiv | 
CCCCC(O)CCCCC(CCCCCCC(=O)O)C(C)=O (centres undefined) | 9 | 20 | 9 | Stable | 2.1 µgequiv | 
CCCCCC(O)CCCC(CCCCCCC(=O)O)C(C)=O (racemic) | 7 | 23 | 19 |  |  | 
CCCCC[C@H](O)/C=C/[C@H]1[C@H](O)CC(=O)[C@@H]1CCCCCCC(=O)O [ALPROSTADIL] |  |  |  |  |  | fold change (FC) (Mus musculus [6]): 54; Activity (Canis familiaris [11]): Active; fold change (FC) (Mus musculus [8]): 25; ED50 (Cavia porcellus [12]): 0.02 mg/kg; fold change (FC) (Mus musculus [9]): 8; fold change (FC) (Mus musculus [10]): 29; inhibition (Cavia porcellus [13]): inactive
CCCCCC(=O)CCCC(CCCCCCC(=O)O)C(C)=O (centres undefined) | 2 | 9 | 4 | Stable | 7 µgequiv | 

More lines, main results first:

fold change (FC) (Mus musculus [1]) | fold change (FC) (Mus musculus [2]) | fold change (FC) (Mus musculus [3]) | Stability [4] | Activity (Rattus norvegicus) | Compound | also measured
19 | 39 | 37 | Stable | 6.6 µgequiv | CCCCCCCC(O)CCCC(CCCCCCC(=O)O)C(C)=O (centres undefined) | 
2 | 3 | 3 | Stable |  | CCCCC[C@@H](O)C#CCC(CCCCCCC(=O)O)C(C)=O (some centres undefined) | 
1 | 1 | 1 | Stable | > 125 µgequiv | CC(=O)C(CCCCCCCCCO)CCCCCCC(=O)O (centres undefined) | 
8 | 18 | 9 | Stable | 4.6 µgequiv | CCCCCC(O)CCCC(CO)CCCCCCC(=O)O (centres undefined) | 
5 | 19 | 12 | Stable | 2.1 µgequiv | CCCCC[C@@H](O)CCCC(CCCCCCC(=O)O)C(C)=O (some centres undefined) | 
6 | 26 | 17 | Stable | 2.4 µgequiv | CCCCCC(O)CCCC(CCCCCCC(=O)O)C(=O)CC (centres undefined) | 
 | 2 |  |  |  | CCCCCC[C@@H](O)C/C=C/CCCCCCCC(=O)O | fold change (FC) (Mus musculus [5]): 1; fold change (FC) (Mus musculus [7]): 2
1 | 2 | 1 | Stable |  | CC(=O)C(CCCCCCC(=O)O)CCCC(O)CCc1ccccc1 (centres undefined) | 
 | 1 | 1 | Stable | > 100 µgequiv | CC(=O)C(CCCCCCC(=O)O)CCCC(C)O (centres undefined) | 
4 | 8 | 4 | Stable | 65 µgequiv | CCCC(O)CCCCCC(CCCCCCC(=O)O)C(C)=O (centres undefined) | 
3 |  | 7 | Stable |  | CCCCC[C@H](O)C#CCC(CCCCCCC(=O)O)C(C)=O (some centres undefined) | 
 | 1 | 1 | Stable |  | CC(=O)C(CC#CC1(O)CCCCC1)CCCCCCC(=O)O (centres undefined) | 
2 | 14 | 8 | Stable | 3.2 µgequiv | CCCCCC(O)/C=C/CC(CCCCCCC(=O)O)C(C)=O (centres undefined) | 
5 | 11 |  | Stable | 41 µgequiv | CCCCCCC(O)CCC(CCCCCCC(=O)O)C(C)=O (centres undefined) | 
 |  |  | Stable |  | CCCCCC(O)CCCC(CCCCCCC(=O)O)C(C)=O (mixture of isomers) [listing 2 of 2 here] | Activity (Canis familiaris [14]): 92 mL/min; ED50 (Cavia porcellus [13]): 6.5 mg/kg
